From ChEMBL document CHEMBL4350958, “Rational Design of Short Peptide Variants by Using Kunitzin-RE, an Amphibian-Derived Bioactivity Peptide, for Acquired Potent Broad-Spectrum Antimicrobial and Improved Therapeutic Potential of Commensalism Coinfection of Pathogens” (J Med Chem, 2019)
Active and inactive are the calls of the source.

Assays:
Staphylococcus aureus [1] = experiment: Induction of morphological changes in Staphylococcus aureus ATCC 29213 assessed as […] at MBD measured after 1 hr by transmission electron microscopic analysis; assay type: functional, organism-based
Candida albicans = experiment: Antifungal activity against Candida albicans cgmcc2.2086 infected in C57BL/6 mouse model of keratitis assessed as reduction in fungal hyphae extention into corneal stroma at 1 to 5 mg/ml administered as topical eye drop every 5 mins for first 4 hrs and every 30 mins for next 7 hrs measured post-last dose by periodic acid schiff staining-based histological analysis; assay type: functional, organism-based
Staphylococcus aureus [2] = experiment: Disruption of plasma membrane integrity in Staphylococcus aureus ATCC 29213 at MBC measured after 30 mins using FITC-labeled compound by propidium iodide staining-based microscopic analysis; assay type: organism-based
Method in brief: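 E. coli ATCC 25922 or S. aureus ATCC 29213 (OD600 0.2) incubated with FITC-labeled peptide at 1×MBC, 37 °C, 30 min. Cells washed, resuspended with PI (10 μg/mL) in PBS, smeared and imaged by superresolution microscopy using 488 and 535 nm filters for FITC and PI. Peptide-free cells served as controls. Three independent scans.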

Staphylococcus aureus [3] = experiment: Induction of morphological changes in Staphylococcus aureus ATCC 29213 assessed as tiny hole formation at MBD measured after 1 hr by transmission electron microscopic analysis; assay type: functional, organism-based

Measured: Activity

H-AARIILRWRFR-NH2
active: Staphylococcus aureus [1] | Candida albicans | Staphylococcus aureus [2] | Staphylococcus aureus [3]
